The values below come from ChEMBL document CHEMBL1154792, “chi-Conopeptide pharmacophore development: toward a novel class of norepinephrine transporter inhibitor (Xen2174) for pain” (J Med Chem, 2009).

The data set is filed under the species Rattus norvegicus. The data set is described as follows: Toxicity in CCI rat pain model assessed as side effects. The class given is organism-based. To be noted: in vivo. In outline:
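Rats with unilateral sciatic chronic constriction injury received a single intrathecal bolus via an implanted cannula 14 days after surgery, with morphine and vehicle as comparators. Compound-related behavioural observations were recorded alongside von Frey paw-withdrawal testing. Three animals per analogue.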

As to `CC(C)C[C@@H]1NC(=O)[C@H](CCCCN)NC(=O)[C@H](Cc2ccc(O)cc2)NC(=O)CNC(=O)[C@@H]2CSSC[C@H](NC1=O)C(=O)N[C@@H](Cc1cnc[nH]1)C(=O)N1CC[C@H](O)[C@H]1C(=O)N[C@H](C(=O)O)CSSC[C@H](NC(=O)[C@@H](NC(=O)CNC(=O)[C@@H](N)CC(N)=O)C(C)C)C(=O)N2`, the Activity entry was “Toxic”.
